In general, IC50 refers to the concentration that inhibits the measured activity by half.

Holding throughout (format): functional, cell-based
For one assay, the system named is K562. Briefly: Inhibitory concentration against human leukemia K562 cell lines. The gist of the method:
(§1)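 MTS assay. Cells (2000-10 000) seeded in RPMI-1640 and grown 24 h, then exposed to various concentrations for 72 h at 37 °C under 5% CO₂. MTS (2 mg/ml) with PMS (25 µM) added for 3 h at 37 °C, and formazan read at 490 nm. IC50 taken from dose-response curves of % growth vs untreated control.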

Assay [1] concerns MCF7. Briefly: Inhibitory concentration against human Breast cancer MCF-7 cell lines. The gist of the method: as §1
The subject of another assay is SW-620. Briefly: Inhibitory concentration against human colorectal carcinoma SW620 cell lines. The gist of the method:
as §1

The subject of the next assay is HT-29. Briefly: Inhibitory concentration against human colorectal carcinoma HT-29 cell lines. The gist of the method:
as §1

The test system of assay [2] is MCF7. Briefly: Inhibitory concentration against human breast cancer MCF-7 cell lines. The method in brief: as §1

For `COC1/C=C\C=C(/C)C(=O)NC2=CC(=O)C(NCCO[C@@H]3O[C@@H](CO)[C@@H](O)[C@H](O)[C@@H]3O)=C(C[C@@H](C)C[C@H](OC)[C@H](O)C(C)/C=C(\C)[C@@H]1OC(N)=O)C2=O` (stereo partly drawn), the IC50 turned out to be 0.381 µM in the assay with K562, 0.754 µM in the assay on MCF7 [1], 0.0702 µM in the assay on SW-620 and 0.105 µM with HT-29.
Regarding `COC1/C=C\C=C(/C)C(=O)NC2=CC(=O)C(NCCCO[C@@H]3O[C@@H](CO)[C@H](O)[C@H](O)[C@@H]3O)=C(C[C@@H](C)C[C@H](OC)[C@H](O)C(C)/C=C(\C)[C@@H]1OC(N)=O)C2=O` (stereo partly drawn), the IC50 is over 14 µM in the assay with K562, over 12 µM in the assay with MCF7 [1], over 14 µM in the assay on SW-620 and over 6 µM with HT-29.
Take `COC1/C=C\C=C(/C)C(=O)NC2=CC(=O)C(NCCCCCO[C@@H]3O[C@@H](CO)[C@H](O)[C@H](O)[C@@H]3O)=C(C[C@@H](C)C[C@H](OC)[C@H](O)C(C)/C=C(\C)[C@@H]1OC(N)=O)C2=O` (stereo partly drawn): the IC50 is over 19 µM with K562, over 17 µM in the assay on MCF7 [1], over 13 µM with SW-620 and over 13 µM in the assay on HT-29.
Consider `COC1/C=C\C=C(/C)C(=O)NC2=CC(=O)C(NCCO[C@@H]3O[C@@H](CO)[C@H](O)[C@H](O)[C@@H]3O)=C(C[C@@H](C)C[C@H](OC)[C@H](O)C(C)/C=C(\C)[C@@H]1OC(N)=O)C2=O` (stereo partly drawn), for which the IC50 in the assay on K562 was over 23 µM; with MCF7 [1], over 25 µM; in the assay on SW-620 it was over 8 µM; in the assay with HT-29, over 14 µM.
Consider `COC1/C=C\C=C(/C)C(=O)NC2=CC(=O)C(NCCOCCO[C@@H]3O[C@@H](CO)[C@H](O)[C@H](O)[C@@H]3O)=C(C[C@@H](C)C[C@H](OC)[C@H](O)C(C)/C=C(\C)[C@@H]1OC(N)=O)C2=O` (stereo partly drawn), for which the IC50 in the assay with K562 was over 15 µM; with MCF7 [1], over 22 µM; in the assay with SW-620, over 11 µM; with HT-29, over 13 µM.
Regarding `COC1=C2C[C@@H](C)C[C@H](OC)[C@H](O)[C@@H](C)/C=C(\C)[C@H](OC(N)=O)[C@@H](OC)/C=C\C=C(/C)C(=O)NC(=CC1=O)C2=O` [GELDANAMYCIN], the IC50 in the assay with K562 was determined as 0.0221 µM; with MCF7 [2], 0.0065 µM; with SW-620, 0.0062 µM; with HT-29 it was 0.0245 µM.
Regarding `COC1/C=C\C=C(/C)C(=O)NC2=CC(=O)C(NCCO[C@@H]3O[C@@H](CO)[C@@H](O[C@@H]4O[C@@H](CO)[C@H](O)[C@H](O)[C@@H]4O)[C@H](O)[C@@H]3O)=C(C[C@@H](C)C[C@H](OC)[C@H](O)C(C)/C=C(\C)[C@@H]1OC(N)=O)C2=O` (stereo partly drawn), the IC50 with K562 is over 25 µM; in the assay with MCF7 [1], over 22 µM; in the assay with SW-620 it was over 20 µM; with HT-29, over 25 µM.

Values taken from ChEMBL document CHEMBL1145179, “Synthesis and enzyme-specific activation of carbohydrate-geldanamycin conjugates with potent anticancer activity” (J Med Chem, 2005).
